ChEMBL document CHEMBL5154634, “A Modular Synthetic Route Involving N-Aryl-2-nitrosoaniline Intermediates Leads to a New Series of 3-Substituted Halogenated Phenazine Antibacterial Agents” (J Med Chem, 2021)
Converted amounts (≈) assume the structure as drawn.

Key:
Staphylococcus aureus [1] = assay: Antibacterial activity against methicillin-resistant Staphylococcus aureus BAA-1707 assessed as bacterial growth inhibition incubated for 16 hrs by broth microdilution susceptibility test; assay type: functional
In short: (§1)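 CLSI broth microdilution with 11 twofold dilutions (0.05–50 μM). About 10^5 cells per well from a log-phase culture. DMSO vehicle up to 0.5% v/v. At least three independent experiments.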

Staphylococcus aureus [2] = assay: Antibacterial activity against methicillin-resistant Staphylococcus aureus BAA-44 assessed as bacterial growth inhibition incubated for 16 hrs by broth microdilution susceptibility test; assay type: functional
In short: (§2)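 CLSI broth microdilution with 11 twofold dilutions (0.05–50 μM). Medium was LB for the staphylococci and BHI for VRE 700221. About 10^5 cells per well from a log-phase culture. […] DMSO vehicle up to 0.5% v/v. At least three independent experiments.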

Enterococcus faecalis [3] = assay: Antibacterial activity against Enterococcus faecalis OG1RF ATCC 47077 assessed as bacterial growth inhibition incubated for 16 hrs by broth microdilution susceptibility test; assay type: functional
Staphylococcus aureus [4] = assay: Bactericidal activity against methicillin-resistant Staphylococcus aureus BAA-1707 planktonic cells assessed as planktonic eradication incubated for 24 hrs followed by incubation for overnight in fresh medium by Calgary biofilm device assay; assay type: functional
In short: (§3)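 Calgary biofilm device. Biofilms grown 24 h at 37 °C in TSB with 0.5% glucose, then challenged 24 h with twofold compound dilutions. 20 μL of challenge medium transferred into fresh TSB with 0.5% glucose and incubated overnight at 37 °C. MBC is the concentration with no visible turbidity. At least three independent experiments.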

Staphylococcus aureus [5] = assay: Antibiofilm activity against methicillin-resistant Staphylococcus aureus BAA-1707 biofilms assessed as biofilm eradication incubated for 24 hrs followed by incubation for 24 hrs in fresh medium by Calgary biofilm device assay; assay type: functional
In short: (§4)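 Calgary biofilm device. Mid-log culture diluted 1000-fold in TSB with 0.5% glucose; biofilms grown on pegs 24 h at 37 °C. Pegs washed and challenged with twofold compound dilutions for 24 h at 37 °C, then moved to fresh medium for 24 h. MBEC is the lowest concentration leaving wells non-turbid. At least three independent experiments.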

[6] = test system: Staphylococcus epidermidis; assay: Antibiofilm activity against methicillin-resistant Staphylococcus epidermidis ATCC 35984 biofilms assessed as biofilm eradication incubated for 24 hrs followed by incubation for 24 hrs in fresh medium by Calgary biofilm device assay; assay type: functional; in short: as §4
Enterococcus faecium [7] = assay: Bactericidal activity against methicillin-resistant vancomycin-resistant Enterococcus faecium ATCC 700221 planktonic cells assessed as planktonic eradication incubated for 24 hrs followed by incubation for overnight in fresh medium by Calgary biofilm device assay; assay type: functional; in short: as §3
Enterococcus faecium [8] = assay: Antibiofilm activity against methicillin-resistant vancomycin-resistant Enterococcus faecium ATCC 700221 biofilms assessed as biofilm eradication incubated for 24 hrs followed by incubation for 24 hrs in fresh medium by Calgary biofilm device assay; assay type: functional; in short: as §4
Enterococcus faecalis [9] = assay: Bactericidal activity against […] Enterococcus faecalis OG1RF ATCC 47077 planktonic cells assessed as planktonic eradication incubated for 24 hrs followed by incubation for overnight in fresh medium by Calgary biofilm device assay; assay type: functional
In short: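 Calgary biofilm device in BHI. Biofilms grown 24 h at 37 °C and challenged 24 h with twofold compound dilutions. Challenge medium subcultured 1:10 into fresh BHI overnight at 37 °C. MBC is the concentration with no turbidity. At least three independent experiments.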

Enterococcus faecalis [10] = assay: Antibiofilm activity against Enterococcus faecalis OG1RF ATCC 47077 biofilms assessed as biofilm eradication incubated for 24 hrs followed by incubation for 24 hrs in fresh medium by Calgary biofilm device assay; assay type: functional
In short: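 Calgary biofilm device. Biofilms grown 24 h at 37 °C in BHI from mid-log culture diluted 1000-fold. Pegs washed and then challenged 24 h with twofold serial dilutions. Pegs moved to fresh BHI for 24 h recovery. MBEC = lowest concentration leaving no turbidity; at least three independent experiments.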

Erythrocyte = assay: Hemolytic activity against human RBC at 200 uM measured after 1 hr; assay type: toxicity, cell-based
In short: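 2% hRBCs exposed to compound at 200 μM final, added from DMSO stock, for 1 h at 37 °C. Supernatant OD read at 405 nm. Hemolysis normalized between DMSO (0%) and Triton X (100%); three independent experiments.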

[11] = test system: Staphylococcus epidermidis; assay: Antibacterial activity against methicillin-resistant Staphylococcus epidermidis ATCC 35984 assessed as bacterial growth inhibition incubated for 16 hrs by broth microdilution susceptibility test; assay type: functional; in short: as §1
Enterococcus faecium [12] = assay: Antibacterial activity against vancomycin-resistant Enterococcus faecium ATCC 700221 assessed as bacterial growth inhibition incubated for 16 hrs by broth microdilution susceptibility test; assay type: functional; in short: as §2
[13] = test system: Mycobacterium tuberculosis; assay: Antibacterial activity against Mycobacterium tuberculosis CDC1551 assessed as bacterial growth inhibition incubated for 5 days by luminescence based analysis; assay type: functional; details: CDC1551, 120 h, time 5 day
In short: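 Bioluminescent Mtb-lux CDC1551 reporter grown in Middlebrook 7H9 with 0.05% Tween 80, 10% OADC and kanamycin to OD600 0.4–0.8, then diluted to OD600 0.02. Added to twofold drug dilutions (0.003–200 μM). Incubated 5 days at 37 °C, 5% CO2. Luminescence read against 1% DMSO and 10 μM rifampicin controls to give % growth inhibition. MIC taken from a modified Gompertz fit.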

J774 = assay: Cytotoxicity against mouse J774 cells assessed as reduction in cell viability […] by Alamar blue assay; assay type: toxicity, cell-based
HepG2 = assay: Cytotoxicity against human HepG2 cells assessed as reduction in cell viability […] by Alamar blue assay; assay type: toxicity, cell-based
[14] = test system: Staphylococcus epidermidis; assay: Bactericidal activity against methicillin-resistant Staphylococcus epidermidis ATCC 35984 planktonic cells assessed as planktonic eradication incubated for 24 hrs followed by incubation for overnight in fresh medium by Calgary biofilm device assay; assay type: functional; in short: as §3
HeLa = assay: Cytotoxicity against human HeLa cells assessed as reduction in cell viability incubated for 24 hrs by LDH release assay; assay type: toxicity, cell-based
In short: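 HeLa cells in DMEM with 10% FBS, treated at 70–80% confluence with 25, 50 and 100 μM for 24 h. LDH in supernatant measured by 30 min reaction at room temperature, then stop solution and absorbance at 490 nm. Controls: 2% Triton X-100 (maximum), medium only, DMSO vehicle. Three independent experiments.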

Structure (SMILES) | MIC (Staphylococcus aureus [1]) [µM] | MIC (Staphylococcus aureus [2]) [µM] | MIC (Enterococcus faecalis [3]) [µM] | MBC (Staphylococcus aureus [4]) [µM] | MBEC (Staphylococcus aureus [5]) [µM] | MBEC [6] [µM] | MBC (Enterococcus faecium [7]) [µM] | MBEC (Enterococcus faecium [8]) [µM] | MBC (Enterococcus faecalis [9]) [µM] | MBEC (Enterococcus faecalis [10]) [µM] | Activity (Erythrocyte) | MIC [11] [µM] | MIC (Enterococcus faecium [12]) [µM] | MIC [13] [µM] | IC50 (J774) [µM] | IC50 (HepG2) [µM] | MBC [14] [µM] | IC50 (HeLa) [µM]
Cc1cccc2nc3c(O)c(Br)cc(Br)c3nc12 | 0.3 (≈ 0.11 µg/mL) |  |  |  |  |  |  |  |  |  |  |  |  |  |  |  |  | 
c1ccc(CN(CCN(Cc2ccccn2)Cc2ccccn2)Cc2ccccn2)nc1 | 46.9 (≈ 19.9 µg/mL) | 46.9 (≈ 19.9 µg/mL) | 46.9 (≈ 19.9 µg/mL) | 250 (≈ 106 µg/mL) | >2000 | >2000 | 188 (≈ 79.8 µg/mL) | >2000 | 500 (≈ 212 µg/mL) | >2000 | <= 1% |  |  |  |  |  |  | 
Oc1c(Br)cc(Br)c2nc3cc(Cl)ccc3nc12 | 0.1 (≈ 0.0388 µg/mL) |  |  |  |  |  |  |  |  |  |  |  |  |  |  |  |  | 
Cc1c(Br)ccc2nc3c(O)c(Br)c(Cl)c(Br)c3nc12 | 0.59 (≈ 0.284 µg/mL) |  | 0.05 (≈ 0.0241 µg/mL) | 75 (≈ 36.1 µg/mL) | 75 |  | 2.35 (≈ 1.13 µg/mL) | 0.2 | 1.56 (≈ 0.751 µg/mL) | 0.78 | 27% | 0.1 (≈ 0.0481 µg/mL) | ≤ 0.05 | 0.88 (≈ 0.424 µg/mL) | > 200 | > 200 |  | 
Cc1cccc2nc3c(O)cc(Cl)cc3nc12 |  |  |  |  |  |  |  |  |  |  |  | 2.35 (≈ 0.575 µg/mL) | 3.13 (≈ 0.766 µg/mL) |  |  |  |  | 
Oc1c(Br)c(Cl)c(Br)c2nc3ccc(I)cc3nc12 | 0.15 (≈ 0.0772 µg/mL) |  | 1.56 (≈ 0.802 µg/mL) | 12.5 (≈ 6.43 µg/mL) |  | 6.25 | 4.69 (≈ 2.41 µg/mL) | 3.13 |  |  | 3% | 0.3 (≈ 0.154 µg/mL) |  |  |  |  | 6.25 (≈ 3.21 µg/mL) | 
Oc1cc(Cl)cc2nc3ccc(I)cc3nc12 | 0.78 (≈ 0.278 µg/mL) | 1.56 (≈ 0.556 µg/mL) |  | 37.5 (≈ 13.4 µg/mL) | 37.5 |  |  |  |  |  | 1.9% |  | 3.13 (≈ 1.12 µg/mL) |  |  |  |  | 100
Cc1cccc2nc3c(O)c(Br)c(SCCO)c(Br)c3nc12 | 6.25 (≈ 2.78 µg/mL) | 6.25 (≈ 2.78 µg/mL) |  |  |  |  |  |  |  |  |  |  | 12.5 (≈ 5.55 µg/mL) |  |  |  |  | 
Cc1ccc2nc3c(O)c(Br)c(Cl)c(Br)c3nc2c1C | 0.05 (≈ 0.0208 µg/mL) |  | 0.2 (≈ 0.0833 µg/mL) |  |  |  | 0.78 (≈ 0.325 µg/mL) | 0.3 |  |  | <= 1% | ≤ 0.05 | 0.08 (≈ 0.0333 µg/mL) | 3.62 (≈ 1.51 µg/mL) | > 200 | > 200 | 3.13 (≈ 1.3 µg/mL) | 
Oc1c(Br)c(Cl)c(Br)c2nc3ccc(F)cc3nc12 | 0.15 (≈ 0.061 µg/mL) | 0.2 (≈ 0.0813 µg/mL) |  | 12.5 (≈ 5.08 µg/mL) |  | 12.5 | 3.13 (≈ 1.27 µg/mL) |  |  |  | <= 1% |  | 0.78 (≈ 0.317 µg/mL) | 1.71 (≈ 0.695 µg/mL) | > 200 | > 200 | 12.5 (≈ 5.08 µg/mL) | > 25
Oc1cccc2nc3ccccc3nc12 | 50 (≈ 9.81 µg/mL) | 50 (≈ 9.81 µg/mL) | > 50 |  |  |  |  |  |  |  |  | 37.5 (≈ 7.36 µg/mL) | > 50 |  |  |  |  | 
Oc1cc(Cl)cc2nc3ccc(F)cc3nc12 | 6.25 (≈ 1.55 µg/mL) |  |  |  |  |  |  |  |  |  |  |  |  |  |  |  |  | 
